# ChEMBL document CHEMBL1212693, “Dorsomorphin inhibits BMP signals required for embryogenesis and iron metabolism” (Nat Chem Biol, 2008)
# The source made the active and inactive calls. No cut-off for these calls is given here.
# Legend:
# C2C12 = test: Inhibition of BMPR1-mediated osteoblast differentiation in BMP6-stimulated mouse C2C12 cells assessed as decrease in alkaline phosphatase level at 4 uM by spectrophotometry; assay type: cell-based
# Summary of the method: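 C2C12 cells were seeded at 2,000 per well in DMEM with 2% FBS and treated in quadruplicate with BMP4 or BMP6 plus compound or vehicle. After 5 d, cells were lysed in TBS with 1% Triton X-100. Lysates were incubated 1 h with p-nitrophenylphosphate and alkaline phosphatase was read as absorbance at 405 nm. Cell count was measured by CyQuant in parallel wells.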
# Mus musculus [1] = species on record: Mus musculus; test: Inhibition of BMPR1-mediated Smad-8 phosphorylation in BMP6-stimulated mouse BMPR2 deficient PASMC at 4 uM treated 30 mins before BMP6 measured after 30 mins by immunoblot analysis
# Danio rerio [2] = species on record: Danio rerio; test: Inhibition of BMPR1 in zebrafish assessed as penetrance of moderate embryonic axis dorsalization at 1 uM treated at 3 hrs post-fertilization measured at 48 hrs; design: scale not given: the % may be the effect or the level left
# Summary of the method: (§1)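 Compound added at the stated times and concentrations. Gross morphology scored visually at up to 48 h.p.f. for dorsalization of the embryonic axis.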
# Danio rerio [3] = species on record: Danio rerio; test: Inhibition of BMPR1 in zebrafish assessed as severity of embryonic axis dorsalization at 5 uM treated at 3 hrs post-fertilization measured at 48 hrs; design: scale not given: the % may be the effect or the level left
# Danio rerio [4] = species on record: Danio rerio; test: Inhibition of BMPR1 in zebrafish assessed as penetrance of moderate embryonic axis dorsalization at 10 uM treated at 3 hrs post-fertilization measured at 48 hrs; design: scale not given: the % may be the effect or the level left; summary of the method: as §1
# HepG2 = test: Inhibition of BMPR1-mediated hepcidin mRNA expression in BMP2-stimulated human HepG2 cells at 10 uM treated 30 mins before BMP2 challenge measured after 16 hrs by qRT-PCR analysis; assay type: cell-based
# Mus musculus [5] = species on record: Mus musculus; test: Inhibition of BMPR1-mediated Smad-5 phosphorylation in BMP4-stimulated mouse BMPR2 deficient PASMC at 4 uM treated 30 mins before BMP4 challenge measured after 30 mins by immunoblot analysis
# Danio rerio [6] = species on record: Danio rerio; test: Inhibition of BMPR1 in zebrafish assessed as penetrance of mild embryonic axis dorsalization at 10 uM treated at 6 to 8 hrs post-fertilization measured at 48 hrs; design: scale not given: the % may be the effect or the level left; summary of the method: as §1
# Danio rerio [7] = species on record: Danio rerio; test: Inhibition of BMPR1 in zebrafish assessed as penetrance of moderate embryonic axis dorsalization at 2 uM treated at 3 hrs post-fertilization measured at 48 hrs; design: scale not given: the % may be the effect or the level left
# Danio rerio [8] = species on record: Danio rerio; test: Inhibition of BMPR1 in zebrafish assessed as severity of embryonic axis dorsalization at 0.5 uM treated at 3 hrs post-fertilization measured at 48 hrs; design: scale not given: the % may be the effect or the level left
# Danio rerio [9] = species on record: Danio rerio; test: Inhibition of BMPR1 in zebrafish assessed as increase in pax2a expression at 10 uM treated at 12 hrs post-fertilization measured at 48 hrs
# Danio rerio [10] = species on record: Danio rerio; test: Inhibition of BMPR1 in zebrafish assessed as penetrance of moderate embryonic axis dorsalization at 10 uM treated at 2 to 6 hrs post-fertilization measured at 48 hrs; design: scale not given: the % may be the effect or the level left; summary of the method: as §1
# Danio rerio [11] = species on record: Danio rerio; test: Inhibition of BMPR1 in zebrafish assessed as penetrance of mild embryonic axis dorsalization at 10 uM treated at 2 to 4 hrs post-fertilization measured at 48 hrs; design: scale not given: the % may be the effect or the level left; summary of the method: as §1
# Danio rerio [12] = species on record: Danio rerio; test: Inhibition of BMPR1 in zebrafish assessed as severity of embryonic axis dorsalization at 10 uM treated continuously from 8 hrs post-fertilization measured at 48 hrs; design: scale not given: the % may be the effect or the level left
# Danio rerio [13] = species on record: Danio rerio; test: Inhibition of BMPR1 in zebrafish assessed as increase in myod expression at 10 uM treated at 12 hrs post-fertilization measured at 48 hrs
# Mus musculus [14] = species on record: Mus musculus; test: Inhibition of BMPR1-mediated Smad-5 phosphorylation in BMP7-stimulated mouse PASMC at 4 uM treated 30 mins before BMP7 challenge measured after 30 mins by immunoblot analysis
# Summary of the method: (§2)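 Wild-type mouse PASMCs were kept in RPMI with 0.5% FCS for 24 h. They were preincubated with compound or vehicle for 30 min, then stimulated for 30 min with recombinant BMP2, BMP4, BMP6 or BMP7 at 10 ng ml−1. Lysates in SDS buffer were immunoblotted with anti-phospho-SMAD1/5/8. Total SMAD1 and α-tubulin served as loading controls, and bands were quantified by phosphorimager.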
# Danio rerio [15] = test: Inhibition of iron-dextran conjugate-induced hepcidin mRNA expression in zebrafish at 23 ug/g, ip by qRT-PCR analysis; assay type: functional, organism-based
# Summary of the method: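 Adult zebrafish under tricaine were injected intraperitoneally with 10 µl iron-dextran (100 mg ml−1) plus compound (23 µg g−1) or DMSO vehicle; controls received dextran. Livers were taken 3 h later and RNA was extracted with Trizol. Hepcidin mRNA was measured by qRT-PCR and normalised to liver fatty acid binding protein mRNA, with n = 4 per group.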
# Mus musculus [16] = species on record: Mus musculus; test: Inhibition of ALK6-mediated Smad-8 phosphorylation in BMPR2 deficient mouse PASMC at 10 uM by immunoblot analysis
# Summary of the method: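 BMPR-II–deficient mouse PASMCs (RPMI, 10% FBS) transiently transfected with constitutively active ALK2, ALK3 or ALK6 cDNA, or plasmid-only control. Incubated with or without compound (10 µM). Extracts lysed in SDS buffer, run on SDS-PAGE and immunoblotted for phospho-SMAD1/5/8; quantitated by phosphorimager.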
# Danio rerio [17] = species on record: Danio rerio; test: Inhibition of BMPR1 in zebrafish assessed as penetrance of moderate embryonic axis dorsalization at 10 uM treated at 2 to 4 hrs post-fertilization measured at 48 hrs; design: scale not given: the % may be the effect or the level left; summary of the method: as §1
# Danio rerio [18] = species on record: Danio rerio; test: Inhibition of BMPR1 in zebrafish assessed as penetrance of moderate embryonic axis dorsalization at 10 uM treated continuously from 6 hrs post-fertilization measured at 48 hrs; design: scale not given: the % may be the effect or the level left; summary of the method: as §1
# Danio rerio [19] = species on record: Danio rerio; test: Inhibition of BMPR1 in zebrafish assessed as penetrance of moderate embryonic axis dorsalization at 0.2 uM treated at 3 hrs post-fertilization measured at 48 hrs; design: scale not given: the % may be the effect or the level left; summary of the method: as §1
# Danio rerio [20] = species on record: Danio rerio; test: Inhibition of BMPR1 in zebrafish assessed as penetrance of normal embryonic axis dorsalization at 0.5 uM treated at 3 hrs post-fertilization measured at 48 hrs; design: scale not given: the % may be the effect or the level left
# Mus musculus [21] = species on record: Mus musculus; test: Inhibition of BMPR1-mediated Smad-5 phosphorylation in BMP4-stimulated mouse PASMC at 4 uM treated 30 mins before BMP4 challenge measured after 30 mins by immunoblot analysis; summary of the method: as §2
# Mus musculus [22] = test: Increase in serum iron concentration in C57BL/6 mouse at 10 mg/kg, iv after 24 hrs; assay type: functional
# Danio rerio [23] = species on record: Danio rerio; test: Inhibition of BMPR1 in zebrafish assessed as severity of embryonic axis dorsalization at 2 uM treated at 3 hrs post-fertilization measured at 48 hrs; design: scale not given: the % may be the effect or the level left
# Danio rerio [24] = species on record: Danio rerio; test: Inhibition of BMPR1 in zebrafish assessed as severity of embryonic axis dorsalization at 10 uM treated at 2 to 6 hrs post-fertilization measured at 48 hrs; design: scale not given: the % may be the effect or the level left
# Danio rerio [25] = test: Inhibition of iron-dextran conjugate-induced Smad-8 phosphorylation in zebrafish at 23 ug/g, iv after 1 hr relative to control; assay type: functional
# Danio rerio [26] = species on record: Danio rerio; test: Inhibition of BMPR1 in zebrafish assessed as penetrance of mild embryonic axis dorsalization at 2 uM treated at 3 hrs post-fertilization measured at 48 hrs; design: scale not given: the % may be the effect or the level left; summary of the method: as §1
# Danio rerio [27] = species on record: Danio rerio; test: Inhibition of BMPR1 in zebrafish assessed as penetrance of normal embryonic axis dorsalization at 10 uM treated continuously from 8 hrs post-fertilization measured at 48 hrs; design: scale not given: the % may be the effect or the level left
smiles,measurement,setting,value
c1cc(-c2cnn3cc(-c4ccc(OCCN5CCCCC5)cc4)cnc23)ccn1 [DORSOMORPHIN],inhibition,C2C12,Active
same,inhibition,Mus musculus [1],Active
same,Activity,Danio rerio [2],0%
same,Activity,Danio rerio [3],19%
same,Activity,Danio rerio [4],98%
same,inhibition,HepG2,Active
same,inhibition,Mus musculus [5],Active
same,Activity,Danio rerio [6],95%
same,Activity,Danio rerio [7],0%
same,Activity,Danio rerio [8],0%
same,Activity,Danio rerio [9],Active
same,Activity,Danio rerio [10],44%
same,Activity,Danio rerio [11],10%
same,Activity,Danio rerio [12],0%
same,Activity,Danio rerio [13],Active
same,inhibition,Mus musculus [14],Active
same,inhibition,Danio rerio [15],Active
same,inhibition,Mus musculus [16],Active
same,Activity,Danio rerio [17],90%
same,Activity,Danio rerio [18],78%
same,Activity,Danio rerio [19],0%
same,Activity,Danio rerio [20],100%
same,inhibition,Mus musculus [21],Active
same,Activity,Mus musculus [22],60%
same,Activity,Danio rerio [23],0%
same,Activity,Danio rerio [24],39%
same,fold change (FC),Danio rerio [25],3
same,Activity,Danio rerio [26],0%
same,Activity,Danio rerio [27],15%
